Assay results: ChEMBL document CHEMBL1275537, “In vitro activities of tigecycline and 10 other antimicrobials against nonpigmented rapidly growing mycobacteria” (2008)
Converted amounts (≈) assume the structure as drawn.

How the values were obtained:
Assay type in all cases: functional
Mycobacterium wolinskyi = test: Antibacterial activity against nonpigmented rapidly growing Mycobacterium wolinskyi after 3 days by broth microdilution method; settings: Mycolicibacterium wolinskyi, 72 h
Method in brief: (§1)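 MIC by broth microdilution. Strains are collection strains and clinical isolates, grown on 5% sheep blood tryptic soy agar at 35°C for 4 days in room air. Inoculum is made straight from the blood agar plates in cation-supplemented Mueller-Hinton broth with 0.02% Tween 80. Doubling dilutions run 64 to 0.03 µg/ml. Plates are incubated at 30°C in room air and read at 3 days. E. coli ATCC 25922, S. aureus ATCC 29213 and E. faecalis ATCC 29212 serve as controls. MIC50 and MIC90 are given where ≥10 strains were tested, otherwise the range.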

[1] = tested on: Mycolicibacterium fortuitum; test: Antibacterial activity against nonpigmented rapidly growing Mycobacterium fortuitum after 3 days by broth microdilution method; settings: 72 h; method in brief: as §1
[2] = tested on: Mycolicibacterium mageritense; test: Antibacterial activity against nonpigmented rapidly growing Mycobacterium mageritense after 3 days by broth microdilution method; settings: 72 h; method in brief: as §1
[3] = tested on: Mycolicibacterium peregrinum; test: Antibacterial activity against nonpigmented rapidly growing Mycobacterium peregrinum after 3 days by broth microdilution method; settings: 72 h; method in brief: as §1
Mycobacteroides chelonae = test: Antibacterial activity against nonpigmented rapidly growing Mycobacterium chelonae after 3 days by broth microdilution method; settings: 72 h; method in brief: as §1
[4] = tested on: Mycobacteroides abscessus; test: Antibacterial activity against nonpigmented rapidly growing Mycobacterium abscessus after 3 days by broth microdilution method; settings: 72 h; method in brief: as §1
[5] = tested on: Mycobacterium mucogenicum; test: Antibacterial activity against nonpigmented rapidly growing Mycobacterium mucogenicum after 3 days by broth microdilution method; settings: Mycolicibacterium mucogenicum, 72 h; method in brief: as §1
Mycobacterium septicum = test: Antibacterial activity against nonpigmented rapidly growing Mycobacterium septicum after 3 days by broth microdilution method; settings: Mycolicibacterium septicum, 72 h; method in brief: as §1
[6] = tested on: Mycolicibacterium smegmatis; test: Antibacterial activity against nonpigmented rapidly growing Mycobacterium smegmatis after 3 days by broth microdilution method; settings: 72 h; method in brief: as §1
Mycobacterium alvei = test: Antibacterial activity against nonpigmented rapidly growing Mycobacterium alvei after 3 days by broth microdilution method; settings: Mycolicibacterium alvei, 72 h; method in brief: as §1
Mycobacterium porcinum = test: Antibacterial activity against nonpigmented rapidly growing Mycobacterium porcinum after 3 days by broth microdilution method; settings: Mycolicibacterium porcinum, 72 h; method in brief: as §1

Row | SMILES | MIC (Mycobacterium wolinskyi) [µg/mL] | MIC50 [1] [µg/mL] | MIC90 [1] [µg/mL] | MIC [2] [µg/mL] | MIC50 [3] [µg/mL] | MIC90 [3] [µg/mL] | MIC50 (Mycobacteroides chelonae) [µg/mL] | MIC90 (Mycobacteroides chelonae) [µg/mL] | MIC50 [4] [µg/mL] | MIC90 [4] [µg/mL] | MIC [5] [µg/mL] | MIC (Mycobacterium septicum) [µg/mL] | MIC [6] [µg/mL] | MIC (Mycobacterium alvei) [µg/mL] | MIC (Mycobacterium porcinum) [µg/mL]
1 | C[C@H]1c2cccc(O)c2C(=O)C2=C(O)[C@]3(O)C(=O)C(C(N)=O)=C(O)[C@@H](N(C)C)[C@@H]3[C@@H](O)[C@@H]21.O [DOXYCYCLINE] | 0.25 | 4 | 64 | ≤ 0.03 | 8 | 32 | 8 | 64 | > 64 | > 64 | ≤ 0.03 | 32 | ≤ 0.03 | ≤ 0.03 | 8
2 | CO[C@@]1(NC(=O)Cc2cccs2)C(=O)N2C(C(=O)O)=C(COC(N)=O)CS[C@@H]21 [CEFOXITIN] | 1 (≈ 2.34 µM) | – | – | 1 (≈ 2.34 µM) | – | – | – | – | – | – | 0.5 (≈ 1.17 µM) | 32 (≈ 74.9 µM) | 1 (≈ 2.34 µM) | 2 (≈ 4.68 µM) | 2 (≈ 4.68 µM)
3 | CC[C@H]1OC(=O)[C@H](C)[C@@H](O[C@H]2C[C@@](C)(OC)[C@@H](O)[C@H](C)O2)[C@H](C)[C@@H](O[C@@H]2O[C@H](C)C[C@H](N(C)C)[C@H]2O)[C@](C)(OC)C[C@@H](C)C(=O)[C@H](C)[C@@H](O)[C@]1(C)O [CLARITHROMYCIN] | 32 (≈ 42.8 µM) | 2 (≈ 2.67 µM) | 16 (≈ 21.4 µM) | 2 (≈ 2.67 µM) | 0.06 (≈ 0.0802 µM) | 2 (≈ 2.67 µM) | 0.06 (≈ 0.0802 µM) | 4 (≈ 5.35 µM) | ≤ 0.03 | 1 (≈ 1.34 µM) | ≤ 0.03 | ≤ 0.03 | ≤ 0.03 | ≤ 0.03 | 0.5 (≈ 0.668 µM)
4 | CN(C)c1cc(NC(=O)CNC(C)(C)C)c(O)c2c1C[C@H]1C[C@H]3[C@H](N(C)C)C(O)=C(C(N)=O)C(=O)[C@@]3(O)C(O)=C1C2=O [TIGECYCLINE] | 0.12 (≈ 0.205 µM) | ≤ 0.03 | 0.25 (≈ 0.427 µM) | ≤ 0.03 | 0.06 (≈ 0.102 µM) | 0.06 (≈ 0.102 µM) | 0.12 (≈ 0.205 µM) | 0.5 (≈ 0.854 µM) | 0.06 (≈ 0.102 µM) | 0.5 (≈ 0.854 µM) | ≤ 0.03 | ≤ 0.03 | ≤ 0.03 | ≤ 0.03 | 0.06 (≈ 0.102 µM)
5 | NC[C@H]1O[C@H](O[C@H]2[C@H](O)[C@@H](O[C@H]3O[C@H](CO)[C@@H](O)[C@H](N)[C@H]3O)[C@H](N)C[C@@H]2N)[C@H](N)C[C@@H]1O [TOBRAMYCIN] | 8 (≈ 17.1 µM) | 16 (≈ 34.2 µM) | 32 (≈ 68.4 µM) | 8 (≈ 17.1 µM) | 4 (≈ 8.56 µM) | 8 (≈ 17.1 µM) | 4 (≈ 8.56 µM) | 16 (≈ 34.2 µM) | 8 (≈ 17.1 µM) | 16 (≈ 34.2 µM) | 1 (≈ 2.14 µM) | 0.5 (≈ 1.07 µM) | ≤ 0.03 | 4 (≈ 8.56 µM) | 1 (≈ 2.14 µM)
6 | O=C(O)c1cn(C2CC2)c2cc(N3CCNCC3)c(F)cc2c1=O [CIPROFLOXACIN] | 0.25 (≈ 0.754 µM) | ≤ 0.03 | 0.12 (≈ 0.362 µM) | ≤ 0.03 | ≤ 0.03 | 0.06 (≈ 0.181 µM) | 0.12 (≈ 0.362 µM) | 2 (≈ 6.04 µM) | 2 (≈ 6.04 µM) | 8 (≈ 24.1 µM) | ≤ 0.03 | 0.12 (≈ 0.362 µM) | 0.12 (≈ 0.362 µM) | ≤ 0.03 | ≤ 0.03
7 | C[C@H]1COc2c(N3CCN(C)CC3)c(F)cc3c(=O)c(C(=O)O)cn1c23.C[C@H]1COc2c(N3CCN(C)CC3)c(F)cc3c(=O)c(C(=O)O)cn1c23.O [LEVOFLOXACIN] | 0.06 | 0.06 | 0.25 | ≤ 0.03 | 0.06 | 0.25 | 0.5 | 8 | 16 | 32 | 0.06 | 0.12 | ≤ 0.03 | ≤ 0.03 | 0.06
8 | NCC[C@H](O)C(=O)N[C@@H]1C[C@H](N)[C@@H](O[C@H]2O[C@H](CN)[C@@H](O)[C@H](O)[C@H]2O)[C@H](O)[C@H]1O[C@H]1O[C@H](CO)[C@@H](O)[C@H](N)[C@H]1O [AMIKACIN] | 1 (≈ 1.71 µM) | 1 (≈ 1.71 µM) | 2 (≈ 3.42 µM) | 0.5 (≈ 0.854 µM) | 0.5 (≈ 0.854 µM) | 1 (≈ 1.71 µM) | 1 (≈ 1.71 µM) | 16 (≈ 27.3 µM) | 2 (≈ 3.42 µM) | 8 (≈ 13.7 µM) | 0.25 (≈ 0.427 µM) | 1 (≈ 1.71 µM) | ≤ 0.03 | ≤ 0.5 | 0.25 (≈ 0.427 µM)
9 | CC[C@H]1OC(=O)[C@H](C)[C@@H](O[C@H]2C[C@@](C)(OC)[C@@H](O)[C@H](C)O2)[C@H](C)[C@@H](O[C@@H]2O[C@H](C)C[C@H](N(C)C)[C@H]2O)[C@](C)(O)C[C@@H](C)CN(C)[C@H](C)[C@@H](O)[C@]1(C)O [AZITHROMYCIN] | 128 (≈ 171 µM) | 8 (≈ 10.7 µM) | > 64 | 2 (≈ 2.67 µM) | 0.5 (≈ 0.668 µM) | 64 (≈ 85.4 µM) | 0.5 (≈ 0.668 µM) | 16 (≈ 21.4 µM) | 0.5 (≈ 0.668 µM) | 2 (≈ 2.67 µM) | ≤ 0.03 | 0.5 (≈ 0.668 µM) | 0.06 (≈ 0.0801 µM) | ≤ 0.03 | 32 (≈ 42.7 µM)
10 | CC[C@H]1OC(=O)[C@H](C)[C@@H](O[C@H]2C[C@@](C)(OC)[C@@H](O)[C@H](C)O2)[C@H](C)[C@@H](O[C@@H]2O[C@H](C)C[C@H](N(C)C)[C@H]2O)[C@](C)(O)C[C@@H](C)C(=O)[C@H](C)[C@@H](O)[C@]1(C)O [ERYTHROMYCIN] | 128 (≈ 174 µM) | 64 (≈ 87.2 µM) | > 64 | 32 (≈ 43.6 µM) | 1 (≈ 1.36 µM) | 16 (≈ 21.8 µM) | 0.5 (≈ 0.681 µM) | 32 (≈ 43.6 µM) | 1 (≈ 1.36 µM) | 16 (≈ 21.8 µM) | ≤ 0.03 | 2 (≈ 2.73 µM) | 0.12 (≈ 0.164 µM) | ≤ 0.03 | 8 (≈ 10.9 µM)
